The source of these data is ChEMBL document CHEMBL1773069, “Marinoquinolines A-F, pyrroloquinolines from Ohtaekwangia kribbensis (Bacteroidetes)” (J Nat Prod, 2011).

As a reminder, the IC50 is the concentration that gives 50% inhibition. For orientation: MIC means the smallest concentration in the dilution series that meets the test's criterion for growth inhibition. Lower therefore signals a more susceptible organism.

The test system of test [1] is L6. Put plainly: Cytotoxicity against rat L6 cells by MTT assay. In kind it is cell-based.
In test [2] the test system is Leishmania donovani. Put plainly: Antileishmanial activity against Leishmania donovani MHOM-ET-67/L82 axenic amastigotes. In kind it is functional, organism-based.
Test [3] has as its system Plasmodium falciparum. As to the kind of experiment: Antimalarial activity against Plasmodium falciparum K1 intra-erythrocytic form. The class given is functional, organism-based.
The test system of test [4] is MCF7. Put plainly: Cytotoxicity against human MCF7 cells after 5 days by MTT assay. In kind it is functional, cell-based. The conditions noted are these: MCF7, 120 h. Summed up:
(§1)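 Culture media were DMEM for KB-3-1 and L929, EBM-2 for HUVEC and RPMI for MCF-7, each with 10% FBS, at 37 °C under 10% CO2. Serial dilutions from a 1 mg/mL methanol stock were added to cell suspension (50 000/mL). After 5 days, MTT was read at 590 nm. IC50 (50% growth inhibition versus control) came from dose–response curves. Methanol served as negative control.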
For orientation: Tetrazolium dyes change colour on reduction, which living cells bring about.

Test [5] relates to Trypanosoma cruzi. As to the kind of experiment: Antiparasitic activity against Trypanosoma cruzi Tulahuen C4 amastigotes. The class given is functional, organism-based.
Test [6] has as its system HUVEC. As to the kind of experiment: Cytotoxicity against HUVEC after 5 days by MTT assay. The conditions noted are these: Homo sapiens, 120 h. In kind it is cell-based. Summed up: as §1
The subject of test [7] is L929. As to the kind of experiment: Cytotoxicity against mouse L929 cells after 5 days by MTT assay. The conditions noted are these: L929, 120 h. In kind it is functional, cell-based. Summed up: as §1
Test [8] concerns Escherichia coli. As to the kind of experiment: Antimicrobial activity against Escherichia coli at 33.5 ug/ml after 24 to 48 hrs. In kind it is functional, organism-based.
Test [9] can be described thus: Cytotoxicity against human KB-3-1 cells after 5 days by MTT assay. In kind it is functional, cell-based. The settings on record: KB 3-1, 120 h. Summed up:
as §1

Test [10] concerns Trypanosoma brucei rhodesiense. As to the kind of experiment: Antiparasitic activity against Trypanosoma brucei rhodesiense STIB 900 trypomastigotes. The class given is functional, organism-based.
Test [11] relates to Rhodotorula glutinis. Put plainly: Antifungal activity against Rhodotorula glutinis after 24 to 48 hrs. The class given is functional. Summed up:
(§2)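 Broth microdilution in 96-well plates. Bacteria were grown in EBS medium. Yeasts and fungi were grown in MYC medium (1.0% phytone peptone, 1.0% glucose, 50 mM HEPES, pH 7.0). Inoculum was test organism diluted 1:100 in medium. Compound was diluted 1:1 serially from 33.5 to […] μg/mL. Plates were shaken at 600 rpm, 30 °C, for 24–48 h. MIC was the lowest concentration preventing visible growth.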

Test [12] concerns Schizosaccharomyces pombe. As to the kind of experiment: Antifungal activity against Schizosaccharomyces pombe after 24 to 48 hrs. The class given is functional. Summed up:
as §2

The subject of test [13] is Escherichia coli. Put plainly: Antimicrobial activity against Escherichia coli after 24 to 48 hrs. In kind it is functional, organism-based. Summed up:
as §2

Test [14] concerns Nocardia sp. As to the kind of experiment: Antibacterial activity against Nocardia flava after 24 to 48 hrs. In kind it is functional. Summed up: as §2
The subject of test [15] is Mucor hiemalis. Put plainly: Antifungal activity against Mucor hiemalis after 24 to 48 hrs. The class given is functional. Summed up: as §2
Test [16] deals with Micrococcus luteus. Put plainly: Antibacterial activity against Micrococcus luteus after 24 to 48 hrs. The class given is functional. Summed up:
as §2

Test [17] deals with Schizosaccharomyces pombe. As to the kind of experiment: Antifungal activity against Schizosaccharomyces pombe at 33.5 ug/ml after 24 to 48 hrs. In kind it is functional, organism-based.

In brackets after ≈: the same amount, converted by molar mass. Activity calls are given as the source filed them. Where only a bound is given, the exact number is not on record here.

Consider `Cc1nc2ccccc2c2cc[nH]c12` [MARINOQUINOLINE A], for which the IC50 in test [1] was 30.6 µM; in [2], greater than 549 µM; in test [3] it was 9.8 µM; in test [4] it was 3.5 µg/mL (≈ 19.2 µM); in test [5], 29.5 µM; in test [6], 1.5 µg/mL (≈ 8.23 µM). For the same compound, the values for the IC50 in [7], in test [9] and in [10] were 5.5 µg/mL (≈ 30.2 µM), 2.2 µg/mL (≈ 12.1 µM) and 54.4 µM, respectively. The result in test [8] was Active.

Take `c1ccc(Cc2nc3ccccc3c3cc[nH]c23)cc1` [MARINOQUINOLINE C]: the IC50 in test [1] came out at 39.1 µM; in test [2], 58.8 µM; in test [3], 5.5 µM; in test [4], 2.6 µg/mL (≈ 10.1 µM); in test [5], 28.3 µM; in test [6], 0.55 µg/mL (≈ 2.13 µM). The IC50 in test [7] came to 5.4 µg/mL (≈ 20.9 µM); in [9] it was 2 µg/mL (≈ 7.74 µM); in test [10], 42.2 µM. Further, the MIC in test [11] and in [12] was 33.5 µg/mL (≈ 130 µM) throughout.

On to `Oc1ccc(Cc2nc3ccccc3c3cc[nH]c23)cc1` [MARINOQUINOLINE D], for which the IC50 in test [1] turned out to be 66.4 µM; in test [2] it was 120 µM; in test [3], 15 µM; in test [4], 3.2 µg/mL (≈ 11.7 µM); in [5], 27 µM; in test [6], 2.5 µg/mL (≈ 9.11 µM). Moreover, the IC50 in [7] is 1.1 µg/mL (≈ 4.01 µM); in test [9] it was 3.2 µg/mL (≈ 11.7 µM); in test [10] it was 61.2 µM. Also, the result in [13], in test [14], in test [11], in test [15], in [16] and in test [12] was inactive.

For `c1ccc2c(c1)nc(-c1c[nH]c3ccccc13)c1[nH]ccc12` [MARINOQUINOLINE E], the IC50 was 35.6 µM in test [1]; 63.9 µM in test [2]; 7.6 µM in test [3]; 1.9 µg/mL (≈ 6.71 µM) in [4]; 23.6 µM in test [5]; 5.8 µg/mL (≈ 20.5 µM) in [6]. For the same compound, the values for the IC50 in test [7], in test [9] and in [10] were 5.5 µg/mL (≈ 19.4 µM), 4.5 µg/mL (≈ 15.9 µM) and 51.5 µM, respectively. Moreover, the MIC in test [14], in test [11], in test [15], in test [16] and in [12] was 33.5 µg/mL (≈ 118 µM) throughout.

Regarding `O=C(c1c[nH]c2ccccc12)c1nc2ccccc2c2cc[nH]c12` [MARINOQUINOLINE F], the IC50 in test [1] was determined as 12.5 µM; in [2], 16.1 µM; in test [3], 1.7 µM; in test [4], 1.6 µg/mL (≈ 5.14 µM); in test [5] it was 21.8 µM; in [6], 2.8 µg/mL (≈ 8.99 µM). Also, the results for the IC50 in test [7], in test [9] and in test [10] were 4.1 µg/mL (≈ 13.2 µM), 0.3 µg/mL (≈ 0.964 µM) and 39 µM, respectively. In test [17], the outcome was Active.

Consider `Nc1nc(N)nc(Nc2ccc([As]3SCC(CO)S3)cc2)n1` (centres undefined) [MELARSOPROL], for which it took 0.012 µM to reach half-maximal inhibition in test [10] (IC50).

For `COc1cc([C@@H]2c3cc4c(cc3[C@H](O)[C@H]3COC(=O)[C@H]23)OCO4)cc(OC)c1OC` [PODOFILOX], the half-inhibitory concentration (IC50) in test [1] came to 0.021 µM.

For `CC[C@]1(O)C[C@@H]2CN(CCc3c([nH]c4ccccc34)[C@@](C(=O)OC)(c3cc4c(cc3OC)N(C)[C@H]3[C@@](O)(C(=O)OC)[C@H](OC(C)=O)[C@]5(CC)C=CCN6CC[C@]43[C@@H]65)C2)C1` [VINBLASTINE], the IC50 in test [7] was determined as 0.018 µg/mL (≈ 0.0222 µM); in [9], 0.0086 µg/mL (≈ 0.0106 µM).
